From ChEMBL document CHEMBL3813679, “DARC: Mapping Surface Topography by Ray-Casting for Effective Virtual Screening at Protein Interaction Sites” (J Med Chem, 2016)
Active and inactive are the calls of the source. No cut-off for these calls is given here.

What was measured:
[1] = biological target: T1, Induced myeloid leukemia cell differentiation protein Mcl-1 (Homo sapiens, UniProt Q07820); test: biochemical
[2] = biological target: T1, Induced myeloid leukemia cell differentiation protein Mcl-1; test: Binding affinity to PEST and transmembrane regions lacking N-terminal His6/MBP-tagged human MCl1 (172 to 327 residues) expressed in Escherichia coli Rosetta2(2DE3) pLysS cells assesed as inhibition of protein interaction with carboxyfluorescein-labeled 26-mer Noxa peptide at 15 nM to 250 uM by fluorescence polarization assay in presence of CHAPS
Method in brief: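 Competition fluorescence polarization assay measuring displacement of a […] cognate (Noxa) peptide from Mcl-1. Polarization was read across a dose series of test compound. Buffer contained 0.1% CHAPS to rule out compound aggregation. Ki values were derived from the competition data.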

[3] = biological target: T1, Induced myeloid leukemia cell differentiation protein Mcl-1; test: Reversible binding affinity to PEST and transmembrane regions lacking N-terminal His6/MBP-tagged human MCl1 (172 to 327 residues) expressed in Escherichia coli Rosetta2(2DE3) pLysS cells at 50 uM measured for 300 secs by bio-layer interferometry

T1 sequence (Q07820 whole entry, the tested form may be a part): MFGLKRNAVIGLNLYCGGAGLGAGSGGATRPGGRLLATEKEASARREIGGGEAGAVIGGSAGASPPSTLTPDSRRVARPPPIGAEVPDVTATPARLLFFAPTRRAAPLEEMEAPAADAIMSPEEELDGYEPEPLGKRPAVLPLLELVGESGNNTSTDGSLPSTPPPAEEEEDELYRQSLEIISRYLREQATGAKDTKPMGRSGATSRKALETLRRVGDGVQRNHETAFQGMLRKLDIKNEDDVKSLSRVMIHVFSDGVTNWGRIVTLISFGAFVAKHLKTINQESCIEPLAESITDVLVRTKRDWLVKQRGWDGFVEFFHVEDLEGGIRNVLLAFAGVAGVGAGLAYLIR

SMILES | Ki [1] [µM] | also measured
O=C(/C=C/c1ccc(O)c(F)c1)c1ccc2c(c1)CCO2 | > 50 | –
Cc1c(/C=N/N2C=Nc3c([nH]c4ccccc34)C2)c(=O)oc2c3c4c(cc12)CCCN4CCC3 | – | inhibition of Noxa peptide binding (active/inactive call) [2]: Active; Activity [3]: Active
COc1ccc(C(=O)/C=C/c2ccncc2)c(O)c1 | > 50 | –
COc1cc(C(=O)/C=C/c2ccc(C(F)(F)F)cc2)c(O)c(OC)c1OC | > 50 | –
COc1ccc(C(=O)/C=C/c2cc(Cl)c(O)c(OC)c2)cc1 | 10 | –
COc1cc2oc(-c3ccccc3[N+](=O)[O-])cc(=O)c2c(OC)c1OC | > 50 | –
O=C(/C=C/c1ccncc1)c1ccc(O)cc1 | > 50 | –
COc1cc(O)c(C(=O)/C=C/c2ccc(C(F)(F)F)cc2)c(OC)c1OC | > 50 | –
c1cc2c(cc1[C@H]1OC[C@H]3[C@H]1CO[C@H]3c1ccc3c(c1)OCO3)OCO2 | 7 | inhibition of Noxa peptide binding (active/inactive call) [2]: Active; Activity [3]: Active
COc1ccc(C(=O)/C=C/c2ccc(O)c(F)c2)c(OC)c1OC | 28 | –
O=C(/C=C/c1cc(F)c(O)c(Cl)c1)c1ccncc1 | > 50 | –
COc1cc(C(=O)/C=C/c2ccc3c(c2)OCO3)c(O)c(OC)c1OC | > 50 | –
O=C(/C=C/c1ccc(O)cc1)c1ccc2c(c1)CCO2 | > 50 | –
COc1cc2oc(-c3ccccc3N)cc(=O)c2c(OC)c1OC | > 50 | –
COc1ccc(C(=O)/C=C/c2cc(F)c(O)c(Cl)c2)c(OC)c1OC | 3 | –
COc1cc(O)c(C(=O)/C=C/c2ccc([N+](=O)[O-])cc2)c(OC)c1OC | > 50 | –

SMILES | Ki [1] [µM] | also measured
COc1cc(C(=O)/C=C/c2ccc([N+](=O)[O-])cc2)c(O)c(OC)c1OC | > 50 | –
COc1cc(O)c(C(=O)/C=C/c2ccccc2[N+](=O)[O-])c(OC)c1OC | > 50 | –
O=C(/C=C/c1cc(F)c(O)c(F)c1)c1ccc2c(c1)CCO2 | > 50 | –
COc1cc(C(=O)/C=C/c2ccc(O)cc2)c(O)c(OC)c1OC | 40 | –
COc1ccc(/C=C/C(=O)c2ccc(O)cc2)c(O)c1 | > 50 | –
COc1cc2oc(-c3ccc(C(F)(F)F)cc3)cc(=O)c2c(OC)c1OC | > 50 | –
COc1ccc(C(=O)/C=C/c2cc(F)c(O)c(Cl)c2)cc1 | 7 | –
C[C@@]12CC[C@@H]3[C@H](CCC4=CC(=O)CC[C@H]43)[C@H]1CC[C@H]2OC1(O)C(=O)c2ccccc2C1=O | 12 | inhibition [2]: Active; Activity [3]: Active
COc1ccc(/C=C/C(=O)c2cc(OC)c(OC)c(OC)c2O)cc1 | > 50 | –
COc1cc2oc(-c3ccc(N)cc3)cc(=O)c2c(OC)c1OC | > 50 | –
COc1cc(O)c(C(=O)/C=C/c2ccc(O)c(OC)c2)c(OC)c1 | 21 | inhibition of Noxa peptide binding (active/inactive call) [2]: Active; Activity [3]: Active
COc1ccc(C(=O)/C=C/c2ccc(O)cc2)cc1 | > 50 | –
COc1cc(/C=C/C(=O)c2ccc(OC)c(OC)c2OC)cc(Cl)c1O | 2 | –
COc1ccc(C(=O)/C=C/c2cccc(F)c2O)cc1 | 20 | –
COc1ccc(/C=C/C(=O)c2ccc(O)cc2)cc1 | > 50 | –
